PP1 counter – blocks human PP1-alpha phosphatase, a PP5 counter-screen. P62136. purified PP1alpha, OMFP fluorescence. inhibition, % at 6.7 µM. 320,000 compounds, 0.9% hits. AID 2235;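 active means inhibition above the mean inhibition of all tested compounds plus 3 SD, computed separately for each screening campaign, cut at about 15% in these data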
PP5 primary – inhibitors of human protein phosphatase 5 (PP5). P53041. 320,000 compounds, 0.18% hits. purified PP5c, OMFP substrate fluorescence. inhibition, % at 6.7 µM. AID 1987;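 active means inhibition above the campaign's mean inhibition across all tested compounds plus 3 SD, cut at about 9.5% in these data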;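 further: 0% = DMSO only and 100% = 100 µM cantharidin control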
NR2E3 ag-1 – activates human photoreceptor nuclear receptor NR2E3; Q9Y5X4; GST-NR2E3/biotin-RetCOR TR-FRET, 1536-well; inhibition of corepressor binding, % at 4.78 µM; 320,000 compounds, 0.12% hits;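 active means percent inhibition above the cutoff of mean plus 3 SD of all tested compounds, set per screening campaign, cut at about 20% in these data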;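 further: 0% = DMSO wells and 100% = biotin wells as full block of FRET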
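System: GST-NR2E3 and biotin-RetCOR proteins; probe or stimulus: 7 nM biotin-RetCOR; doses: compound at 4.8 µM, single dose; schedule: Compound–protein incubation for 5 h at 4 °C; detection: time-resolved FRET; read-out: percent inhibition; controls: biotin wells as high control, 0.6% DMSO wells as low control; format: 1536-well plates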
NR2E3 ag-2 – activates human NR2E3 receptor | Q9Y5X4 | 360,000 compounds, 0.35% hits | CHO-S Gal4-NCOR/VP16-NR2E3 two-hybrid, luciferase | inhibition of corepressor binding, % at 3.98 µM;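 active means inhibition above the mean of all tested compounds plus 3 SD, cut at about 70% in these data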;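 further: 0% = DMSO with NR2E3 transfected cells and 100% = cells lacking NR2E3 construct; higher means lower luciferase signal from less NR2E3 corepressor binding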
NR2E3 agonist cf – confirmation of human NR2E3 nuclear receptor agonists | activation (reported as inhibition), % at 3.98 µM | 360 compounds, 39% hits | shares compounds with NR2E3 ag-1 | AID 2379 | cell-free NR2E3 corepressor release, TR-FRET, 5 h; in the data active means activation above about 20%
PPARg-NCOR2 ag – PPARg-NCOR2 interaction agonism, NR2E3 counter-screen; shares compounds with NR2E3 ag-1; TR-FRET PPARg-NCOR2 coregulator interaction, biochemical; inhibition, % at 3.98 µM; 360 compounds, 45% hits; AID 504787; in the data active means inhibition above about 20%;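 further: 0% = DMSO vehicle and 100% = wells without protein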
An asterisk follows results filed as active; . = no result given. In the library only some 1.3% were active in any assay of this set; here they are far more common.

SMILES	PP1 counter	PP5 primary	NR2E3 ag-1	NR2E3 ag-2	NR2E3 agonist cf	PPARg-NCOR2 ag
O=C(Nc1cscc1S(=O)(=O)c1ccccc1)c1ccccc1Cl	-3.6	0.6	-4.2	-6.0	.	.
CC(=O)Nc1ccc(NC(=O)c2cccc(-c3cc4ccccc4oc3=O)c2)cc1	0.0	0.7	-1.5	-96.7	.	.
CC(=O)c1ccccc1OCc1ccc(S(=O)(=O)Cc2ccccc2)cc1	4.7	-0.3	1.0	4.0	.	.
O=C(O)Cn1cnc2c(OCc3ccccc3)ncnc21	.	.	.	-21.1	.	.
Cc1ccc(-c2ccc(=O)n(CC(=O)NCCN(CC(C)C)CC(C)C)n2)cc1	-2.4	-1.5	0.9	16.8	.	.
Cc1ccc(NC(=O)Nc2cccc([N+](=O)[O-])c2)cc1F	6.4	3.3	0.8	-72.7	.	.
CCOc1ccc(S(=O)(=O)N2CCOCC2)cc1NC(=O)CSCc1ccc(C)cc1	-4.7	2.8	1.1	-40.4	.	.
CCC1(c2ccccc2)NC(=O)N(CC(=O)Nc2cccnc2Cl)C1=O (centres undefined)	-1.5	-0.7	2.7	-2.5	.	.
S=c1nc(Cc2ccccc2)[nH]c2ccccc12	2.7	0.4	22.9*	-6.7	-3.6	7.7
Cc1ccc(-c2csc(NCCn3c(-c4ccncc4)nc4ccccc43)n2)cc1	-2.0	2.8	4.7	35.4	.	.
CC(=O)c1sc2nc(SCC(=O)NCCc3ccccc3)[nH]c(=O)c2c1C	0.3	-0.6	31.7*	9.8	13.3	19.8*
O=c1oc2cc(O)c(Cl)cc2c2ccccc12	-2.0	-3.8	51.6*	-11.1	45.8*	47.8*
CN(CC(=O)NCCC1=CCCCC1)S(=O)(=O)c1ccc2c(c1)c(=O)n(C)c(=O)n2C	3.3	0.3	24.5*	3.9	-4.9	-6.1
Cc1ccc(-c2cc(C(=O)O)c3cc(Br)ccc3n2)o1	2.2	-1.4	31.2*	-28.3	24.2*	36.4*
Cc1ccc(C)c(N2CCN(C(=O)CCc3nc(-c4ccccc4Cl)no3)CC2)c1	.	.	.	-17.0	.	.
CN(C)S(=O)(=O)c1ccc2nc(NC(=O)c3cccnc3)sc2c1	6.0	-3.4	-1.6	-65.3	.	.
COCCNC(=O)c1cc(-c2ccccn2)nc2ccc(S(=O)(=O)N3CCC(C)CC3)cc12	-1.4	0.9	20.4*	10.1	-9.2	6.6
CC(C)C1Cc2ccccc2-c2[nH]c(=S)[nH]c(=O)c21 (centres undefined)	-4.5	0.8	20.3*	9.8	21.0*	26.2*
Cc1c(N2C(=O)c3ccc4c5c(ccc(c35)C2=O)CC4)c(=O)n(-c2ccccc2)n1C	10.5	1.8	20.6*	-7.5	25.6*	13.8
CC1=NN(Cc2ccccc2)C(=O)C1	0.7	2.8	19.6*	-17.1	-8.2	-10.1
Cn1cc(Cl)c(-c2n[nH]c(=S)n2-c2ccccc2)n1	-0.3	-0.2	26.9*	-14.3	14.9	13.3
CC(Sc1nnc(C2CC2)n1C1CC1)C(=O)Nc1cccc(S(=O)(=O)N2CCOCC2)c1 (centres undefined)	5.2	0.5	-0.6	6.4	.	.
Cn1cc(Cl)c(-c2n[nH]c(=S)n2-c2ccc(F)cc2)n1	4.4	-0.6	20.3*	-19.8	10.0	13.4
CC(=O)Nc1ccc(S(=O)(=O)Nc2ccc3nc(C)sc3c2)cc1	.	.	.	43.1	.	.
CC1Cc2cc(/C(O)=C3/C(=O)C(=O)N(Cc4ccco4)C3c3cccs3)ccc2O1 (centres undefined)	10.4	-5.7	22.3*	-8.7	5.4	7.3
SMILES	PP1 counter	PP5 primary	NR2E3 ag-1	NR2E3 ag-2	NR2E3 agonist cf	PPARg-NCOR2 ag
c1ccc(-n2ncc3c2ncn2nc(-c4ccco4)nc32)cc1	3.4	0.9	47.8*	-96.0	17.8	58.9*
S=c1nc(COc2ccccc2)[nH]c2ccccc12	-8.0	-5.5	30.9*	-84.5	4.6	12.5
CC(C)n1c2ccccc2c2nnc(SCC(=O)Nc3ccccc3C(=O)O)nc21	4.8	-1.3	26.5*	-10.8	7.1	13.3
CC(=O)NC(CCS(C)(=O)=O)C(=O)Nc1ccc(Cl)c(Cl)c1 (centres undefined)	7.3	2.1	19.8*	-43.4	-5.2	-7.0
CCN(CC(=O)Nc1c(F)cccc1F)C(=O)C1CCN(c2ncnc3sc(C)c(C)c23)CC1	3.3	1.1	-2.5	-17.0	.	.
OCCNc1ncnc2c1ncn2[C@H]1CN(Cc2ccco2)C[C@@H](CO)O1	.	.	.	-3.3	.	.
CCCCN1C(=O)NC2NC(=O)NC21 (centres undefined)	-1.2	1.2	36.6*	-26.8	14.6	-9.5
O=C(Nc1cccnc1)c1ccc(COc2cc(Cl)ccc2Cl)o1	6.6	5.3	2.1	-106.0	.	.
CCn1ccnc1CN(C)C(=O)c1cc(COc2ccccc2SC)on1	-0.7	-1.4	0.1	-135.9	.	.
CC(=O)Nc1ccc(S(=O)(=O)N(C)Cc2ccccc2)cc1	6.0	0.3	-1.3	-1.1	.	.
CSc1ccc(CN2CCC2(C)C(=O)NCc2ccc3c(c2)OCO3)cc1 (centres undefined)	.	.	.	-17.5	.	.
Cc1ccc(CNC(=O)c2ccc(N3CCC4(CC3)CC(c3ccccc3)=NO4)c(NC(=O)c3cccc(C)c3)c2)cc1	-0.1	2.1	-0.7	15.2	.	.
O=C(O[C@@H]1OC2COC(=O)c3cc(O)c(O)c(O)c3-c3c(cc(O)c(O)c3O)C(=O)O[C@@H]([C@H]1O)[C@@H]2O)c1cc(O)c(O)c(O)c1	7.3	2.5	24.2*	-5.0	14.5	-6.0
Cc1ccccc1NCC(=O)N/N=C/c1c(C)c(C(=O)c2ccc(Cl)cc2)n2ccccc12	4.0	4.1	3.9	-17.0	.	.
CCCCOc1ccc(-c2c(C(=O)Nc3ccccc3)c(C)[nH]c(=S)c2C#N)cc1	-1.0	1.8	93.8*	-8.6	84.2*	71.3*
COc1ccc(CCC(=O)NCC(=O)OCc2ccccc2)cc1	-0.8	-0.4	-2.9	-12.2	.	.
Cc1c(Cl)c(-c2n[nH]c(=S)n2-c2ccc(F)cc2)nn1C	-3.1	0.3	20.8*	-10.2	14.8	17.4
c1coc(-c2nc(-c3ccco3)c(-c3ccco3)nc2-c2ccco2)c1	42.9*	2.0	41.7*	-2.2	-3.0	-4.5
COc1ccc(-n2ncc3c2CC(C)(C)CC3NC(=O)CN2CCOC2=O)cc1 (centres undefined)	.	.	.	-7.0	.	.
CCOC(=O)C1=CC[C@@H](c2cc(OC)c(OC)c(OC)c2)N(S(=O)(=O)c2ccc(C)cc2)[C@H]1C(=O)OCC	.	.	.	-18.6	.	.
O=C(C1=C(O)C(=O)N(CCN2CCOCC2)C1c1cccc(F)c1)c1cc2ccccc2o1 (centres undefined)	10.4	-0.4	33.0*	-12.8	19.8*	24.9*
Cn1nc(C(=O)N2CCC(C(N)=O)CC2)c2c1-c1ccccc1SC2	-3.0	3.4	26.7*	-18.8	-6.8	4.0

Compound activity deposited in PubChem by The Scripps Research Institute Molecular Screening Center.
